Laboratory results from ChEMBL document CHEMBL3853287, “Characterization of Emodin as a Therapeutic Agent for Diabetic Cataract” (J Nat Prod, 2016).
Activity calls are given as the source filed them. No cut-off for these calls is given here.

Legend:
Mus musculus [1] = test: In vivo inhibition of aldose reductase in wild type mouse assessed as reduction in vacuolization at 35 mg/kg, po administered 3 days prior to birth followed by compound treatment till day 16 by hematoxylin/eosin staining; format: functional, organism-based
Outline: (§1)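 PAR37 human AR transgenic mice and nontransgenic littermates, roughly equal by sex. Nursing mothers given 35 mg kg−1 in drinking water (DMSO vehicle) from pups' birth, or from 3 days before birth in one group. Sorbinil 80 mg kg−1 served as ARI control. Lenses taken at P16 and H&E-stained; vacuolated cross-sectional area measured on sections.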

[2] = Cytotoxicity against human FHL124 cells assessed as reduction in cell viability at 10 uM after 24 hrs by MTT assay; format: toxicity, cell-based; settings: fhl124, 24 h
Outline: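 FHL 124 human lens epithelial cells grown in low-glucose (1 g L−1) DMEM with 4 mM L-glutamine and 5% FBS at 37 °C, 5% CO2. Seeded at 10^4 cells, treated with emodin for 24 h, then given MTT for 4 h. Viability read as absorbance at 570 nm.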

Mus musculus [3] = test: In vivo inhibition of aldose reductase in transgenic PAR37 mouse expressing human aldose reductase assessed as vacuolization at 35 mg/kg, po administered 3 days prior to birth followed by compound treatment till day 16 by hematoxylin/eosin staining (reference value: 18%); format: functional; set-up: scale not given: the % may be the effect or the level left; outline: as §1
[4] = molecular target: T1, Aldo-keto reductase family 1 member B1 (Homo sapiens, UniProt P15121); test: Inhibition of aldose reductase in human FHL124 cells assessed as reduction in high glucose-induced elevation of sorbitol accumulation at 5 uM after 24 hrs by colorimetric assay; format: cell-based
Outline: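 FHL 124 cells (10^5 per 60 mm dish) treated with emodin (5 μM) plus low (5 mM) or high (30 mM) glucose for 24 h. Cells washed twice in cold PBS, lysed and deproteinized. Sorbitol measured in neutralized samples by colorimetric kit at 560 nm.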

Mus musculus [5] = test: In vivo inhibition of aldose reductase in wild type mouse assessed as reduction in vacuolization at 35 mg/kg, po for 16 days by hematoxylin/eosin staining; format: functional, organism-based; outline: as §1
Mus musculus [6] = test: In vivo inhibition of aldose reductase in transgenic PAR37 mouse expressing human aldose reductase assessed as reduction in vacuolization at 35 mg/kg, po for 16 days by hematoxylin/eosin staining; format: functional, organism-based; outline: as §1
[7] = molecular target: T1, Aldo-keto reductase family 1 member B1; test: Inhibition of human recombinant aldose reductase expressed in Escherichia coli at 1 uM using DL-glyceraldehyde as substrate in presence of NADPH measured up to 7 days at 37 degC by spectrophotometric analysis
Outline: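 Inhibitor (1 μM, in DMSO) pre-incubated at 37 °C for 1, 3, 5 and 7 days before testing. Recombinant human AKR1B1 from E. coli then assayed by NADPH oxidation at 340 nm with 1.0 mM DL-glyceraldehyde and 150 μM NADPH in HEPES pH 7.5 buffer. Means ± SEM, n = 3.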

[8] = molecular target: T1, Aldo-keto reductase family 1 member B1; test: Uncompetitive inhibition of human recombinant aldose reductase expressed in Escherichia coli using DL-glyceraldehyde as substrate by double reciprocal plot analysis
[9] = molecular target: T1, Aldo-keto reductase family 1 member B1; test: Inhibition of human recombinant aldose reductase expressed in Escherichia coli using DL-glyceraldehyde as substrate in presence of NADPH by spectrophotometric analysis
Mus musculus [10] = test: In vivo inhibition of aldose reductase in transgenic PAR37 mouse expressing human aldose reductase assessed as vacuolization at 35 mg/kg, po for 16 days by hematoxylin/eosin staining (reference value: 18%); format: functional; set-up: scale not given: the % may be the effect or the level left; outline: as §1
Mus musculus [11] = test: In vivo inhibition of aldose reductase in transgenic PAR37 mouse expressing human aldose reductase assessed as vacuolization at 80 mg/kg, po for 16 days by hematoxylin/eosin staining (reference value: 18%); format: functional; set-up: scale not given: the % may be the effect or the level left
Outline: (§2)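 Drug dissolved in DMSO was given in the drinking water of nursing mothers from the pups' birthdate, dosed at 80 mg kg−1 to the mother; vehicle group received DMSO. Pups were PAR37 human AR transgenic mice or nontransgenic littermates, balanced by gender, n = 3. Lenses were taken at P16 and sectioned with H&E staining, and vacuolated cross-sectional area was measured as percent of lens.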

Mus musculus [12] = test: In vivo inhibition of aldose reductase in wild type mouse assessed as reduction in vacuolization at 80 mg/kg, po for 16 days by hematoxylin/eosin staining; format: functional, organism-based; outline: as §2
Mus musculus [13] = test: In vivo inhibition of aldose reductase in transgenic PAR37 mouse expressing human aldose reductase assessed as reduction in vacuolization at 80 mg/kg, po for 16 days by hematoxylin/eosin staining; format: functional, organism-based; outline: as §2

Structure (SMILES)	inhibition (Mus musculus [1])	Activity [2]	Activity (Mus musculus [3]) [%]	inhibition [4]	inhibition (Mus musculus [5])	inhibition (Mus musculus [6])	inhibition [7]	Ki [8] [nM]	IC50 [9] [nM]	Activity (Mus musculus [10]) [%]	Activity (Mus musculus [11]) [%]	inhibition (Mus musculus [12])	inhibition (Mus musculus [13])
Cc1cc(O)c2c(c1)C(=O)c1cc(O)cc(O)c1C2=O [EMODIN]	Active	Toxic	2	Active	Active	Active	Active	2110	2690	6.3	–	–	–
O=C1NC(=O)[C@@]2(CCOc3ccc(F)cc32)N1 [SORBINIL]	–	–	–	–	–	–	–	–	–	–	3.8	Active	Active
